Assay results reported in ChEMBL document CHEMBL3352088, “Novel derivatives of usnic acid effectively inhibiting reproduction of influenza A virus” (Bioorg Med Chem, 2014).

Experiments:
[1] = Cytotoxicity against MDCK cells assessed reduction in cell viability after 48 hrs by MTT assay; type: cell-based, Canis lupus familiaris; conditions: dog, read-out: CTD50
Summary of the method: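 MDCK monolayers were grown in MEM with 5% fetal calf serum and washed with serum-free MEM. Compounds (5 mg/ml DMSO stock) were applied as twofold dilutions, 1000–4 microgram/ml in MEM, for 48 h at 37°C. After PBS washes, MTT (0,5 mg/ml) was added for 60 min at 37°C, 5% CO2. Formazan was dissolved in DMSO and read at 535 nm. CTD50 is the concentration cutting viability 50%.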

[2] = Selectivity index, ratio of CTD50 for MDCK cells to ED50 for Influenza A virus (A/California/07/09(H1N1)) pdm09; type: toxicity, cell-based; conditions: dog, read-out: Selectivity Index

Row | SMILES | CC50 at 48 h [1] [µM] | selectivity ratio [2]
1 | CC(=O)C1=C(O)C[C@H]2Oc3c(C(C)=O)c(O)c(C)c(O)c3[C@@]2(C)C1=O | 14.5 | 1.8
2 | CC(=O)C1=C(O)C=C2O[C@]34O[C@@]3(C(C)=O)C(=O)C(C)=C(O)[C@]4(O)[C@@]2(C)C1=O | 234 | 22
3 | CC(=O)c1c(O)c(C)c(O)c2c1OC1=CC(=O)/C(=C(/C)NCCCC(=O)O)C(=O)[C@@]12C | 130 | 3.7
4 | COc1ccc(/C=C/C(=O)c2c(O)c(C)c(OC)c3c2OC2=Cc4c(c(C)nn4-c4ccccc4)[C@@H](O)[C@@]23C)cc1OC | 431 | 12.5
5 | CC(=O)C1=C(O)C=C2Oc3c4c(c(C)c(O)c3[C@@]2(C)C1=O)O/C(=C\c1ccncc1)C4=O | 46.4 | 6.1
6 | CC(=O)c1c(O)c(C)c(O)c2c1OC1=CC(=O)/C(=C(/C)NCCCC(=O)O)C(=O)[C@]12C | 83.9 | 3
7 | CC(=O)C1=C(O)C=C2Oc3c(C(=O)CSCc4ccccc4)c(O)c(C)c(O)c3[C@@]2(C)C1=O | 6.4 | 3
8 | CC(=O)c1c(O)c(C)c(O)c2c1OC1=Cc3c(c(C)nn3-c3cccc(C(F)(F)F)c3)C(=O)[C@@]12C | 1100 | 16
9 | CC(=O)C1=C(O)C=C2Oc3c(C(=O)CSCc4ccc(C)cc4)c(O)c(C)c(O)c3[C@@]2(C)C1=O | 2.1 | 1
10 | COc1cccc(/C=C/C(=O)c2c(O)c(C)c(OC)c3c2OC2=Cc4c(c(C)nn4-c4ccccc4)[C@@H](O)[C@@]23C)c1OC | 862 | 17
11 | CC(=O)c1c(O)c(C)c(O)c2c1OC1=Cc3c(c(C)nn3-c3ccccc3)C(=O)[C@@]12C | 832 | 12
12 | CC(=O)C1=C(O)C=C2Oc3c(C(C)=O)c(OC(=O)c4ccccc4Br)c(C)c(OC(=O)c4ccccc4Br)c3[C@@]2(C)C1=O | 31.1 | 4
13 | CC(=O)c1c(O)c(C)c(O)c2c1OC1=CC(=O)/C(=C(/C)NCCC(=O)O)C(=O)[C@]12C | 145 | 10
14 | CSCC[C@H](N/C(C)=C1\C(=O)C=C2Oc3c(C(C)=O)c(O)c(C)c(O)c3[C@@]2(C)C1=O)C(=O)O | 21.1 | 5
15 | COc1ccc(/C=C/C(=O)c2c(O)c(C)c(OC)c3c2OC2=Cc4c(c(C)nn4-c4ccccc4)[C@@H](O)[C@@]23C)c(OC)c1 | 517 | 20
16 | CC(=O)C1=C(O)C=C2Oc3c(C(C)=O)c(O)c(C)c(O)c3[C@]2(C)C1=O [(-)-USNIC ACID] | 134 | 10.2
17 | COc1ccc(/C=C/C(=O)c2c(O)c(C)c(OC)c3c2OC2=Cc4c(c(C)nn4-c4ccccc4)[C@@H](O)[C@@]23C)c(OC)c1OC | 279 | 8.5
18 | CC(=O)C1=C(O)C=C2Oc3c(C(C)=O)c(O)c(C)c(O)c3[C@@]2(C)C1=O [(+)-USNIC ACID] | 424 | 8.2
19 | COc1ccccc1/C=C/C(=O)c1c(O)c(C)c(OC)c2c1OC1=Cc3c(c(C)nn3-c3ccccc3)[C@H](O)[C@]12C | 909 | 14
20 | COc1c(C)c(O)c(C(C)=O)c2c1[C@]1(C)C(=Cc3c(c(C)nn3-c3ccccc3)CC13CO3)O2 (single isomer, unassigned; (+)) | 681 | 2.6
21 | CC(=O)C1=C(O)C=C2Oc3c(C(=O)CSc4nc5ccccc5o4)c(O)c(C)c(O)c3[C@@]2(C)C1=O | 2 | 1
22 | COc1ccc(-c2cc(-c3c(O)c(C)c(OC)c4c3OC3=Cc5c(c(C)nn5-c5ccccc5)[C@@H](O)[C@@]34C)n[nH]2)cc1 | 1020 | 10
23 | CC(=O)C1=C(O)C=C2Oc3c(C(=O)CSCc4ncccc4C(=O)O)c(O)c(C)c(O)c3[C@@]2(C)C1=O | 177 | 3.1
24 | CC(=O)c1c(O)c(C)c(O)c2c1OC1=Cc3c(c(C)nn3-c3ccccc3)C(=O)[C@]12C | 565 | 10
25 | CC(=O)c1c(O)c(C)c(O)c2c1OC1=Cc3c(c(C)nn3-c3ccccc3)[C@@H](O)[C@@]12C | 26.3 | 11
26 | CC(=O)c1c(O)c(C)c(O)c2c1OC1=CC(=O)/C(=C(/C)NCC(=O)O)C(=O)[C@@]12C | – | 6
27 | CC(=O)[C@@]12O[C@@]13OC1=Cc4c(c(C)nn4-c4ccccc4)C(=O)[C@]1(C)[C@@]3(O)C(O)=C(C)C2=O | 67 | 5
28 | CC(=O)c1c(O)c(C)c(O)c2c1OC1=CC(=O)/C(=C(/C)N[C@H](CC(=O)O)CC(C)C)C(=O)[C@]12C | 32.8 | 5

Row | SMILES | CC50 at 48 h [1] [µM] | selectivity ratio [2]
29 | CC(=O)C1=C(O)C=C2Oc3c4c(c(C)c(O)c3[C@]2(C)C1=O)OCC4=O | 132 | 2
30 | CC(=O)C1=C(O)C=C2Oc3c(C(C)=O)c(OC(F)(Cl)C(F)F)c(C)c(O)c3[C@@]2(C)C1=O (some centres undefined) | 100 | 14
31 | CC(=O)C1=C(O)C=C2Oc3c4c(c(C)c(O)c3[C@@]2(C)C1=O)O/C(=C\c1cccnc1)C4=O | 53.4 | 7.7
32 | CC(=O)c1c(O)c(C)c(O)c2c1OC1=CC(=O)/C(=C(/C)N[C@@H](CC(C)C)C(=O)O)C(=O)[C@@]12C | 13.1 | 2
33 | COc1ccccc1/C=C1\Oc2c(C)c(O)c3c(c2C1=O)OC1=CC(O)=C(C(C)=O)C(=O)[C@@]13C | 32.6 | 6.8
34 | COc1c(C)c(O)c(C(=O)/C=C/c2ccccc2)c2c1[C@]1(C)C(=Cc3c(c(C)nn3-c3ccccc3)CC13CO3)O2 (single isomer, unassigned; (+)) | 18.3 | 3.3
35 | COc1c(C)c(O)c2c(c1C(=O)CSc1nc3ccccc3o1)OC1=CC(O)=C(C(C)=O)C(=O)[C@]12C | 178 | 7.5
36 | COc1ccc2[nH]c(SCC(=O)c3c(OC)c(C)c(O)c4c3OC3=CC(O)=C(C(C)=O)C(=O)[C@@]34C)nc2c1 | 560 | 23.1
37 | COc1c(C)c(O)c(C(=O)/C=C/c2ccccc2)c2c1[C@@]1(C)C(=Cc3c(c(C)nn3-c3ccccc3)[C@@H]1O)O2 | 106 | 1.7
38 | COc1c(C)c(O)c(C(=O)/C=C/c2ccc(Cl)cc2)c2c1[C@]1(C)C(=Cc3c(c(C)nn3-c3ccccc3)[C@H]1O)O2 | 253 | 4.6
39 | CC(=O)C1=C(O)C=C2Oc3c4c(c(C)c(O)c3[C@@]2(C)C1=O)OCC4=O | 117 | 1.8
40 | COc1cccc(/C=C/C(=O)c2c(O)c(C)c(OC)c3c2OC2=Cc4c(c(C)nn4-c4ccccc4)[C@H](O)[C@]23C)c1OC | 862 | 11.3
41 | COc1c(C)c(O)c(C(=O)/C=C/c2ccc(SC)cc2)c2c1[C@]1(C)C(=Cc3c(c(C)nn3-c3ccccc3)[C@H]1O)O2 | 530 | 10
42 | COc1c(C)c(O)c2c(c1C(=O)CSC1=NCCS1)OC1=CC(O)=C(C(C)=O)C(=O)[C@@]12C | 105 | 7.1
43 | CC(=O)C1=C(O)C=C2O[C@@]34O[C@]3(C(C)=O)C(=O)C(C)=C(O)[C@@]4(O)[C@]2(C)C1=O | 152 | 5.3
44 | COc1ccccc1/C=C/C(=O)c1c(O)c(C)c(OC)c2c1OC1=Cc3c(c(C)nn3-c3ccccc3)[C@@H](O)[C@@]12C | 909 | 11
45 | CC(=O)C1=C(O)C=C2Oc3c(C(=O)CSc4nc5ccccc5s4)c(O)c(C)c(O)c3[C@@]2(C)C1=O | 58.9 | 2
46 | CC(=O)c1c(O)c(C)c(O)c2c1OC1=CC(=O)/C(=C(/C)NCC(=O)O)C(=O)[C@]12C | 150 | 14
47 | COc1c(C)c(O)c(C(=O)/C=C/c2ccc(Cl)cc2)c2c1[C@@]1(C)C(=Cc3c(c(C)nn3-c3ccccc3)[C@@H]1O)O2 | 116 | 1.5
48 | CC(=O)c1c(O)c(C)c(O)c2c1OC1=CC(=O)/C(=C(/C)NCCC(=O)O)C(=O)[C@@]12C | 147 | 20.3
49 | COc1c(C)c(O)c(C(=O)/C=C/c2ccccc2)c2c1[C@]1(C)C(=Cc3c(c(C)nn3-c3ccccc3)[C@H]1O)O2 | 36.5 | 1.1
50 | CC(=O)C1=C(O)C=C2Oc3c4c(c(C)c(O)c3[C@@]2(C)C1=O)O/C(=C\c1ccc(Br)cc1)C4=O | 39.4 | 8.3
51 | COc1cc(/C=C/C(=O)c2c(O)c(C)c(OC)c3c2OC2=Cc4c(c(C)nn4-c4ccccc4)[C@@H](O)[C@@]23C)cc(OC)c1OC | 98.4 | 12
52 | COc1cccc(/C=C/C(=O)c2c(O)c(C)c(OC)c3c2OC2=Cc4c(c(C)nn4-c4ccccc4)C(=O)[C@@]23C)c1OC | 34.6 | 4
53 | CC(=O)c1c(O)c(C)c(O)c2c1OC1=Cc3c(c(C)nn3-c3ccccc3)[C@H](O)[C@]12C | 47.8 | 4
54 | COc1ccc(OC)c(/C=C/C(=O)c2c(O)c(C)c(OC)c3c2OC2=Cc4c(c(C)nn4-c4ccccc4)[C@@H](O)[C@@]23C)c1 | 517 | 20
55 | COc1c(C)c(O)c2c(c1C(=O)CSCCC(=O)O)OC1=CC(O)=C(C(C)=O)C(=O)[C@@]12C | 938 | 5.8
